According to ChEMBL document CHEMBL4229417, “Design and synthesis of alkyl substituted pyridino[2,3-D]pyrimidine compounds as PI3Kα/mTOR dual inhibitors with improved pharmacokinetic properties and potent in vivo antitumor activity” (Bioorg Med Chem, 2018):
The source made the active and inactive calls. No cut-off for these calls is given here.

Key:
[1] = molecular target: T1, Serine/threonine-protein kinase mTOR (Homo sapiens, UniProt P42345); test: Inhibition of mTOR (unknown origin) using ULight-4E-BP1 peptide substrate measured after 1 hr by Lance Ultra assay
Outline: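 mTOR (10 nM final) was reacted with ULight-4E-BP1 peptide (50 nM final) and ATP in kinase buffer for 1 h at room temperature.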

[2] = molecular target: T2, Phosphatidylinositol 4,5-bisphosphate 3-kinase catalytic subunit alpha isoform (Homo sapiens, UniProt P42336); test: Inhibition of PI3Kalpha (unknown origin) using PIP2 as substrate measured after 1 hr by Kinase-Glo luminescent assay
[3] = tested on: U-87 MG; test: Antiproliferative activity against human U87MG cells assessed as reduction in cell viability after 48 hrs by CCK8 assay; type: functional, cell-based, U-87MG ATCC
Outline: (§1)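 Cells were seeded at 5000/well and grown 24 h at 37 °C, 5% CO2. They were then exposed 48 h to compound diluted from DMSO into medium (final DMSO <0.4%). CCK-8 was added for 1 h and absorbance read at 540 nm. IC50 came from the viability vs concentration (nM) curve, in triplicate.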

[4] = tested on: MCF7; test: Antiproliferative activity against human MCF7 cells assessed as reduction in cell viability after 48 hrs by CCK8 assay; type: functional, cell-based; conditions: MCF7, 48 h; outline: as §1
[5] = tested on: PC-3; test: Antiproliferative activity against human PC3 cells assessed as reduction in cell viability after 48 hrs by CCK8 assay; type: functional, cell-based; conditions: PC-3, 48 h; outline: as §1
[6] = tested on: SK-OV-3; test: Antiproliferative activity against human SKOV3 cells assessed as reduction in cell viability after 48 hrs by CCK8 assay; type: functional, cell-based; conditions: SK-OV-3, 48 h; outline: as §1
[7] = molecular target: T1, Serine/threonine-protein kinase mTOR; test: Potency index, ratio of AZD8055 IC50 to test compound IC50 for mTOR (unknown origin)
[8] = molecular target: T2, Phosphatidylinositol 4,5-bisphosphate 3-kinase catalytic subunit alpha isoform; test: Potency index, ratio of AZD8055 IC50 to test compound IC50 for PI3Kalpha (unknown origin)
[9] = tested on: SK-OV-3; test: Potency index, ratio of AZD8055 IC50 to test compound IC50 for human SKOV3 cells; type: functional
[10] = molecular target: T2, Phosphatidylinositol 4,5-bisphosphate 3-kinase catalytic subunit alpha isoform; test: Inhibition of PI3Kalpha in human U87MG cells assessed as reduction in AKT phosphorylation at S473 residue at 20 to 200 nM after 24 hrs by Western blot analysis relative to control; type: cell-based
Outline: (§2)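 U87MG cells were treated at indicated concentrations for 24 h at 37 °C, then lysed in RIPA with protease/phosphatase inhibitors and 1 mM PMSF. Lysates were run on SDS–PAGE and PVDF blots probed overnight at 4 °C for AKT, pAKT Ser473, pAKT Thr308, S6RP and pS6RP Ser235/236. HRP secondary was used with chemiluminescent detection.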

[11] = molecular target: T2, Phosphatidylinositol 4,5-bisphosphate 3-kinase catalytic subunit alpha isoform; test: Inhibition of PI3Kalpha in human U87MG cells assessed as reduction in AKT phosphorylation at T308 residue at 20 to 200 nM after 24 hrs by Western blot analysis relative to control; type: cell-based; outline: as §2
[12] = molecular target: T2, Phosphatidylinositol 4,5-bisphosphate 3-kinase catalytic subunit alpha isoform; test: Inhibition of PI3Kalpha in human U87MG cells assessed as reduction in S6 phosphorylation at Ser235/236 after 24 hrs by Western blot analysis; type: cell-based; outline: as §2
[13] = molecular target: T2, Phosphatidylinositol 4,5-bisphosphate 3-kinase catalytic subunit alpha isoform; test: Inhibition of PI3Kalpha in human U87MG cells assessed as reduction in AKT phosphorylation at S473 residue at 2 nM after 24 hrs by Western blot analysis relative to control; type: cell-based; outline: as §2
[14] = molecular target: T2, Phosphatidylinositol 4,5-bisphosphate 3-kinase catalytic subunit alpha isoform; test: Inhibition of PI3Kalpha in human U87MG cells assessed as reduction in AKT phosphorylation at T308 residue at 2 nM after 24 hrs by Western blot analysis relative to control; type: cell-based; outline: as §2
[15] = Half life in pooled human liver microsomes at 50 uM pretreated for 5 mins followed by NADPH addition and measured after 120 mins by HPLC analysis; type: ADME, microsome
Outline: (§3)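 Pooled adult male and female human liver microsomes at 1 mg/mL in 0.1 M Tris-HCl pH 7.4, with test compound at 50 μM final. Mixtures were preincubated 5 min at 37 °C, then started with NADPH regenerating system. Reactions were stopped at 120 min with cold methanol, centrifuged, and analysed by HPLC.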

[16] = Unbound clearance in pooled human liver microsomes at 50 uM pretreated for 5 mins followed by NADPH addition and measured after 120 mins by HPLC analysis; type: ADME, microsome; conditions: 2 h; outline: as §3
[17] = tested on: U-87 MG; test: Antitumor activity against human U87MG cells xenografted in Balb/c mouse assessed as tumor growth inhibition at 30 mg/kg, ig administered daily for 10 days relative to control; type: functional, U-87MG ATCC; conditions: po, 240 h, read-out: TGI
Outline: (§4)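 Female BALB/c nude mice (6–7 weeks, 16–20 g, SPF, 5 groups of 5) were implanted subcutaneously with 5×10^6 U87MG cells. At 100–150 mm³ they were randomized and dosed intragastrically once daily for 10 days. Body weight was recorded twice every 3 days. Tumor volume was taken as V = 1/2ab² (a length, b width).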

[18] = tested on: U-87 MG; test: Antitumor activity against human U87MG cells xenografted in Balb/c mouse assessed as tumor growth inhibition at 10 mg/kg, ig administered daily for 10 days relative to control; type: functional, U-87MG ATCC; conditions: po, 240 h, read-out: TGI; outline: as §4
[19] = tested on: U-87 MG; test: Antitumor activity against human U87MG cells xenografted in Balb/c mouse assessed as tumor growth inhibition at 3 mg/kg, ig administered daily for 10 days relative to control; type: functional, U-87MG ATCC; conditions: po, 240 h, read-out: TGI; outline: as §4
[20] = tested on: U-87 MG; test: Antitumor activity against human U87MG cells xenografted in ig dosed Balb/c mouse assessed as tumor growth inhibition administered daily for 10 days; type: functional, organism-based; conditions: U-87MG ATCC; outline: as §4
[21] = tested on: Mus musculus; test: Toxicity in Balb/c mouse xenografted with human U87MG cells assessed as body weight loss at 3 to 30 mg/kg, ig administered daily for 10 days measured twice every 3 days during compound dosing; type: organism-based; conditions: in vivo, po; outline: as §4
[22] = Cmax in Beagle dog at 1 mg/kg, po administered as single dose via gavage; type: ADME, organism-based, Canis lupus familiaris; parameters: dose 1 mg/kg, route oral; conditions: in vivo
Outline: (§5)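 Three male Beagle dogs (9–10 months, 9–10 kg) given 1 mg/kg by oral gavage as a solution in physiological saline with 5% DMSO. Blood was drawn at 0.25–24 h and spun within 1 h (1000 × g, 4 °C, 15 min). Plasma was stored at -20 °C. t1/2 and AUC0–24 were obtained by model-independent analysis, and Cmax and MRT directly from the plasma concentration–time data.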

[23] = AUC (0 to 24 hrs) in Beagle dog at 1 mg/kg, po administered as single dose via gavage; type: ADME, organism-based, Canis lupus familiaris; parameters: time < 24 hr, dose 1 mg/kg, route oral; conditions: in vivo; outline: as §5
[24] = Half life in Beagle dog at 1 mg/kg, po administered as single dose via gavage; type: ADME, organism-based, Canis lupus familiaris; conditions: in vivo; outline: as §5
[25] = Mean residence time in Beagle dog at 1 mg/kg, po administered as single dose via gavage; type: ADME, organism-based, Canis lupus familiaris; conditions: in vivo; outline: as §5

T2 sequence (P42336 whole entry, canonical isoform): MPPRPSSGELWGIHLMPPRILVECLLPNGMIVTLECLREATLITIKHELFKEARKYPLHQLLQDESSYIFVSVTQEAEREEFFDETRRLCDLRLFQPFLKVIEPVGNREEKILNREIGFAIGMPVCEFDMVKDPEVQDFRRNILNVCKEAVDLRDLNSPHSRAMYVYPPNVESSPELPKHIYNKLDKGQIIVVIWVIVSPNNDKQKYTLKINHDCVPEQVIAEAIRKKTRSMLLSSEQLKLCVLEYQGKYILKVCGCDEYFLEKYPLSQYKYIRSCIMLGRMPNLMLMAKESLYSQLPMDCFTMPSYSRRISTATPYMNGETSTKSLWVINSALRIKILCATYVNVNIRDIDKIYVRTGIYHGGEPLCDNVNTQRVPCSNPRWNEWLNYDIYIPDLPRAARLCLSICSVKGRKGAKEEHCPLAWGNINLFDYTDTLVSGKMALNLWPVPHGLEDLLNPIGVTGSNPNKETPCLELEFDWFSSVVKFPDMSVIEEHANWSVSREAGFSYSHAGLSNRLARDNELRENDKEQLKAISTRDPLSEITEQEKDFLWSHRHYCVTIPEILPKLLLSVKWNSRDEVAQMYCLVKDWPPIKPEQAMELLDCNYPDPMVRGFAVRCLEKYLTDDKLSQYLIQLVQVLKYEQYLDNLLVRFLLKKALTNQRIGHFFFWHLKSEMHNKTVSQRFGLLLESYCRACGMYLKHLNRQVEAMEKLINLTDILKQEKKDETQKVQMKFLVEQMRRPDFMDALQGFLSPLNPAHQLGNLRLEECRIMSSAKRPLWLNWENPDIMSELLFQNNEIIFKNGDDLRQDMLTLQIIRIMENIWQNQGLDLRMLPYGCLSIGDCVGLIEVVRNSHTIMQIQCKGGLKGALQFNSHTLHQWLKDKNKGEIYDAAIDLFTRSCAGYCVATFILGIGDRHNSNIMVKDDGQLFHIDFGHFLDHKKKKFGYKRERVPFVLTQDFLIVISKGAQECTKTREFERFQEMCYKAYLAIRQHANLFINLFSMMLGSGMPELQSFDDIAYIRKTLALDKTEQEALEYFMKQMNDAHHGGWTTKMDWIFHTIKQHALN

IC50 [1] [µM]	IC50 [2] [µM]	IC50 [3] [µM]	IC50 [4] [µM]	IC50 [5] [µM]	IC50 [6] [µM]	Compound	also measured
0.095	> 10	0.0919	0.0773	0.066	0.0491	COc1ccc(-c2ccc3c(N4CCOC[C@@H]4C)nc(C)nc3n2)cc1CO	
0.03	> 10	0.0855	0.225	0.212	0.125	COc1ccc(-c2ccc3c(N4CCOC[C@@H]4C)nc(C4=CCOCC4)nc3n2)cc1CO	
0.032	2.6	0.92	> 1	> 1	0.66	COc1ccc(-c2ccc3c(N4CCOCC4)nc(C#N)nc3n2)cc1CO	
0.002	0.4	0.0032	0.006	0.023	0.007	COc1ccc(-c2ccc3c(N4CCOC[C@@H]4C)nc(C(C)(C)C)nc3n2)cc1CO	Ratio IC50 [7]: 4; Ratio IC50 [8]: 10; Ratio IC50 [9]: 8; inhibition [10]: 100%; inhibition [11]: 100%; inhibition [12]: Dose-dependent effect; inhibition [13]: Active; inhibition [14]: Active; half-life at 50 µM [15]: 0.515 h; CL free [16]: 28.1 µL/min/mg; inhibition in vivo at 30 mg/kg [17]: 83%; inhibition in vivo at 10 mg/kg [18]: 64%; inhibition in vivo at 3 mg/kg [19]: 28%; TGI [20]: Dose-dependent effect; Activity [21]: Non-Toxic; Cmax [22]: 288 ng/mL; AUC(0-t) at 24 h [23]: 857 ng·h/mL; half-life [24]: 5.4 h; MRT [25]: 4.3 h
0.048	3.2	0.821	> 1	> 1	0.64	COc1ccc(-c2ccc3c(N4CCOCC4)nc(C(N)=O)nc3n2)cc1CO	
		0.0212	0.027	0.0367	0.055	COc1ccc(-c2ccc3c(N4CCOC[C@@H]4C)nc(N4CCOC[C@@H]4C)nc3n2)cc1CO [AZD-8055]	half-life at 50 µM [15]: 0.35 h; CL free [16]: 28.6 µL/min/mg; inhibition in vivo at 10 mg/kg [18]: 59%; Cmax [22]: 228 ng/mL; AUC(0-t) at 24 h [23]: 787 ng·h/mL; half-life [24]: 4.5 h; MRT [25]: 3.1 h
0.146	> 10	> 1	> 1	> 1	> 1	COc1ccc(-c2ccc3c(N4CCOCC4)nc(CN)nc3n2)cc1CO	
> 0.5	> 10	> 1	> 1	> 1	> 1	COc1ccc(-c2ccc3c(N4CCOCC4)nc(CS(C)(=O)=O)nc3n2)cc1CO	
0.01	3	0.0338	0.054	0.155	0.0447	COc1ccc(-c2ccc3c(N4CCOC[C@@H]4C)nc(C(C)C)nc3n2)cc1CO	
0.053	> 10	0.0942	0.443	0.476	0.119	COc1ccc(-c2ccc3c(N4CCOC[C@@H]4C)nc(C4CCOCC4)nc3n2)cc1CO	
> 0.5	> 10	> 1	> 1	> 1	> 1	COc1ccc(-c2ccc3c(N4CCOCC4)nc(C(CO)CO)nc3n2)cc1CO	
0.029	> 10	0.0892	0.072	0.163	0.0524	COc1ccc(-c2ccc3c(N4CCOC[C@@H]4C)nc(CC(OC)OC)nc3n2)cc1CO	
0.072	1.3	0.0325	0.031	0.11	0.0586	CNC(=O)c1cccc(-c2ccc3c(N4CCOC[C@@H]4C)nc(C(C)(C)C)nc3n2)c1	
0.088	> 10	0.0903	0.186	0.0666	0.0545	COc1ccc(-c2ccc3c(N4CCOCC4)nc(CC#N)nc3n2)cc1CO	
